Results as given in ChEMBL document CHEMBL3797028, “Novel S1P1 receptor agonists - Part 4: Alkylaminomethyl substituted aryl head groups” (Eur J Med Chem, 2016).

Experiments:
[1] = target: Sphingosine 1-phosphate receptor 3 (Homo sapiens, UniProt Q99500); assay: Agonist activity at human recombinant S1PR3 expressed in CHO cell membranes assessed as [35S]GTPgammaS binding preincubated for 30 mins followed by [35S]GTPgammaS addition measured after 1 hr by topcount analysis; format: functional
Method in brief: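 Membranes from CHO cells expressing recombinant human S1P1 or S1P3 were used. Buffer was 20 mM Hepes pH 7.4, 100 mM NaCl, 5 mM MgCl2, 0.1% fatty-acid-free BSA, 2.5% DMSO and 50 pM 35S-GTPgammaS. GDP was […] for S1P3. Compound was preincubated 30 min at rt, then incubated 1 h at rt with 35S-GTPgammaS. Bound label was collected by filtration and counted. Specific binding was taken against 10 uM S1P. EC50 was the 50%-of-specific-binding concentration, reported as the geometric mean of at least three independent duplicate runs.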

[2] = target: Sphingosine 1-phosphate receptor 1 (Homo sapiens, UniProt P21453); assay: Agonist activity at human recombinant S1PR1 expressed in CHO cell membranes assessed as [35S]GTPgammaS binding preincubated for 30 mins followed by [35S]GTPgammaS addition measured after 1 hr by topcount analysis
[3] = Selectivity ratio of EC50 for human recombinant S1PR3 expressed in CHO cell membranes to EC50 for human recombinant S1PR1 expressed in CHO cell membranes; format: cell-based
Method in brief: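 Compound and membranes are pre-incubated 30 min at rt, then incubated 1 h at rt, filtered and counted. EC50 is the concentration giving 50% of S1P-defined specific binding, as the geometric mean of ≥3 independent duplicate runs. Ratio = EC50 S1PR3/EC50 S1PR1.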

Sequence of Sphingosine 1-phosphate receptor 1 (P21453 whole entry): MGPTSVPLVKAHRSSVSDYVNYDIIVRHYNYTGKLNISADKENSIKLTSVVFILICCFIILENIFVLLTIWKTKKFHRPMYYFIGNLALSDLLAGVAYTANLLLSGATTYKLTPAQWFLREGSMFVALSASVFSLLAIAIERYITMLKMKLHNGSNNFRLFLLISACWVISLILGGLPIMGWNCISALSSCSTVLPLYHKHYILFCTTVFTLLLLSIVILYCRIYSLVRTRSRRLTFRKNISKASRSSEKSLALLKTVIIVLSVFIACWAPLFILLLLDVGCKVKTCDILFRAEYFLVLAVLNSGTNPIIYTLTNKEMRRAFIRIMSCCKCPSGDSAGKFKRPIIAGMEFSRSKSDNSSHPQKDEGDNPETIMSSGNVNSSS
Sequence of Sphingosine 1-phosphate receptor 3 (Q99500 whole entry): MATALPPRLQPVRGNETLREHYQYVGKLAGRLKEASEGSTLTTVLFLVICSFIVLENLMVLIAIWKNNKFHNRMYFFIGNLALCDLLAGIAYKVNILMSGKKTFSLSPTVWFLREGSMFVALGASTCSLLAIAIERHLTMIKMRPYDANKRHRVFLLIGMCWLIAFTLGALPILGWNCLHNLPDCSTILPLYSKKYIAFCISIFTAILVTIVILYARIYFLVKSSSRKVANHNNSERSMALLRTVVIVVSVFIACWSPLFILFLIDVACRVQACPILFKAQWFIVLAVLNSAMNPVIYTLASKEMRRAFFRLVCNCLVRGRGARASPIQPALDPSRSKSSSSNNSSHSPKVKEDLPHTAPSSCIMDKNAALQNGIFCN

| Structure (SMILES) | EC50 [1] | EC50 [2] | Ratio EC50 [3] |
| --- | --- | --- | --- |
| CCc1cc(-c2noc(-c3cc(CN(C)CC(C)C)cc(C(C)C)c3)n2)cc(C)c1OC[C@@H](O)CNC(=O)CO | 1.4 nM | 1.1 nM | < 2 |
| CCc1cc(-c2noc(-c3ccc(CNC)s3)n2)cc(C)c1OC[C@@H](O)CNC(=O)CO | > 10000 nM | 189 nM | > 53 |
| CCc1cc(-c2noc(-c3cc(C)c(C=O)s3)n2)cc(C)c1OC[C@@H](O)CNC(=O)CO | > 10000 nM | 26 nM | – |
| CCc1cc(-c2noc(-c3cc(C)c(CNCC(C)C)s3)n2)cc(C)c1OC[C@@H](O)CNC(=O)CO | 1400 nM | 20 nM | 70 |
| CCNCc1ccc(-c2nc(-c3cc(C)c(OC[C@@H](O)CNC(=O)CO)c(CC)c3)no2)s1 | > 10000 nM | 293 nM | > 34 |
| CCc1cc(-c2noc(-c3ccc(CN4CCCC4)c(C)c3)n2)cc(C)c1OC[C@@H](O)CNC(=O)CO | 3100 nM | 50 nM | 62 |
| CCCCN(C)Cc1ccc(-c2nc(-c3cc(C)c(OC[C@@H](O)CNC(=O)CO)c(CC)c3)no2)cc1C | 350 nM | 5.3 nM | 66 |
| CCc1cc(-c2nnc(-c3cc(C)nc(N(CC)CC)c3)o2)cc(C)c1OC[C@@H](O)CNC(=O)CO | – | 7.9 nM | – |
| CCc1cc(-c2noc(-c3ccc(CN(C)C)cc3C)n2)cc(C)c1OC[C@@H](O)CNC(=O)CO | > 10000 nM | 230 nM | > 43 |
| CCc1cc(-c2noc(-c3cccc(CNC)c3)n2)cc(C)c1OC[C@@H](O)CNC(=O)CO | > 10000 nM | 190 nM | > 53 |
| CCc1cc(-c2nc(-c3cc(C)c(OC[C@@H](O)CNC(=O)CO)c(CC)c3)no2)ccc1CN(CC)CC | 210 nM | 1 nM | 210 |
| CCc1cc(-c2noc(-c3ccc(CN(C)CC)s3)n2)cc(C)c1OC[C@@H](O)CNC(=O)CO | 4600 nM | 6.8 nM | 676 |
| CCc1cc(-c2noc(-c3ccc(CN(C)C)s3)n2)cc(C)c1OC[C@@H](O)CNC(=O)CO | > 10000 nM | 5.4 nM | > 1850 |
| CCc1cc(-c2noc(-c3cc(C)nc(CN4CCCC4)c3)n2)cc(C)c1OC[C@@H](O)CNC(=O)CO | > 10000 nM | 95 nM | > 105 |
| CCc1cc(-c2noc(-c3cc(C)nc(CN(CC)CC)c3)n2)cc(C)c1OC[C@@H](O)CNC(=O)CO | 8100 nM | 45 nM | 180 |
| CCCN(C)Cc1sc(-c2nc(-c3cc(C)c(OC[C@@H](O)CNC(=O)CO)c(CC)c3)no2)c(C)c1C | 370 nM | 14 nM | 26 |
| CCc1cc(-c2noc(-c3ccc(CN(C)C)cc3)n2)cc(C)c1OC[C@@H](O)CNC(=O)CO | > 10000 nM | 160 nM | > 62 |

| Structure (SMILES) | EC50 [1] | EC50 [2] | Ratio EC50 [3] |
| --- | --- | --- | --- |
| CCCCN(C)Cc1sc(-c2nc(-c3cc(C)c(OC[C@@H](O)CNC(=O)CO)c(CC)c3)no2)cc1C | 120 nM | 0.7 nM | 171 |
| CCCc1cc(CN(C)CC(C)C)cc(-c2nc(-c3cc(C)c(OC[C@@H](O)CNC(=O)CO)c(CC)c3)no2)c1 | 3.5 nM | 2.8 nM | < 2 |
| CCc1cc(-c2noc(-c3cc(C)c(CN(C)CC)s3)n2)cc(C)c1OC[C@@H](O)CNC(=O)CO | 150 nM | 1.3 nM | 115 |
| CCCNCc1cccc(-c2nc(-c3cc(C)c(OC[C@@H](O)CNC(=O)CO)c(CC)c3)no2)c1 | > 10000 nM | 305 nM | > 33 |
| CCCN(C)Cc1sc(-c2nc(-c3cc(C)c(OC[C@@H](O)CNC(=O)CO)c(CC)c3)no2)cc1CC | 20 nM | 0.5 nM | 40 |
| CCc1cc(-c2noc(-c3sc(CN(C)C)c(C)c3C)n2)cc(C)c1OC[C@@H](O)CNC(=O)CO | 4400 nM | 6.4 nM | 687 |
| CCc1cc(-c2noc(-c3sc(CN(C)CC(C)C)c(C)c3C)n2)cc(C)c1OC[C@@H](O)CNC(=O)CO | 2300 nM | 55 nM | 42 |
| CCc1cc(-c2noc(-c3cc(C)c(CNC)s3)n2)cc(C)c1OC[C@@H](O)CNC(=O)CO | > 10000 nM | 14 nM | > 714 |
| CCc1cc(-c2noc(-c3cc(CN(C)CC(C)C)ccc3C)n2)cc(C)c1OC[C@@H](O)CNC(=O)CO | > 10000 nM | 490 nM | > 20 |
| CCCN(C)Cc1sc(-c2nc(-c3cc(C)c(OC[C@@H](O)CNC(=O)CO)c(CC)c3)no2)cc1C | 120 nM | 0.6 nM | 200 |
| CCc1cc(-c2noc(-c3ccc(CNC(C)C)s3)n2)cc(C)c1OC[C@@H](O)CNC(=O)CO | > 10000 nM | 203 nM | > 49 |
| CCc1cc(-c2noc(-c3cc(C)c(CN(C)CCN(C)C)s3)n2)cc(C)c1OC[C@@H](O)CNC(=O)CO | > 10000 nM | 155 nM | > 64 |
| CCc1cc(-c2noc(-c3cc(C)nc(CN(CC)CC)c3)n2)cc(C)c1OC[C@@H](O)CO | – | 110 nM | – |
| CCc1cc(-c2noc(-c3cc(C)c(CN(C)CCO)s3)n2)cc(C)c1OC[C@@H](O)CNC(=O)CO | 1700 nM | 2.8 nM | 607 |
| CCc1cc(-c2noc(-c3cc(C)cc(CNCC(C)C)c3)n2)cc(C)c1OC[C@@H](O)CNC(=O)CO | 2100 nM | 15 nM | 140 |
| CCc1cc(-c2noc(-c3ccc(CNC)cc3)n2)cc(C)c1OC[C@@H](O)CNC(=O)CO | > 10000 nM | 2090 nM | > 4.8 |
| CCc1cc(-c2noc(-c3ccc(CN(CC)CC)c(C)c3)n2)cc(C)c1OC[C@@H](O)CNC(=O)CO | 560 nM | 10 nM | 56 |

The next lines start with results.

| EC50 [1] | EC50 [2] | Structure (SMILES) | Ratio EC50 [3] |
| --- | --- | --- | --- |
| 870 nM | 8.5 nM | CCCN(C)Cc1cc(-c2nc(-c3cc(C)c(OC[C@@H](O)CNC(=O)CO)c(CC)c3)no2)cc(C)n1 | 102 |
| > 10000 nM | 270 nM | CCc1cc(-c2noc(-c3ccc(CNCC(C)C)c(C)c3)n2)cc(C)c1OC[C@@H](O)CNC(=O)CO | > 37 |
| 910 nM | 14 nM | CCc1cc(-c2noc(-c3ccc(CN(C)CC)c(C)c3)n2)cc(C)c1OC[C@@H](O)CNC(=O)CO | 65 |
| 100 nM | 1 nM | CCc1cc(-c2nc(-c3cc(C)c(OC[C@@H](O)CNC(=O)CO)c(CC)c3)no2)ccc1CN(C)CC | 100 |
| 5500 nM | 69 nM | CCc1cc(-c2noc(-c3cc(C)c(CN(C)C)c(C)c3)n2)cc(C)c1OC[C@@H](O)CNC(=O)CO | > 80 |
| 3200 nM | – | CCc1cc(-c2noc(-c3ccc(CN(C)C)c(C)c3)n2)cc(C)c1OC[C@@H](O)CNC(=O)CO | – |
| > 10000 nM | 385 nM | CCc1cc(-c2noc(-c3ccc(C)c(CN(C)C)c3)n2)cc(C)c1OC[C@@H](O)CNC(=O)CO | > 26 |
| 1500 nM | 4.3 nM | CCCCN(C)Cc1cc(-c2nc(-c3cc(C)c(OC[C@@H](O)CNC(=O)CO)c(CC)c3)no2)cc(C)n1 | 349 |
| 2900 nM | 310 nM | CCCCN(C)Cc1cc(-c2nc(-c3cc(C)c(OC[C@@H](O)CNC(=O)CO)c(CC)c3)no2)ccc1C | 9 |
| 9000 nM | 285 nM | CCc1cc(-c2noc(-c3ccc(C)c(CN(C)CC)c3)n2)cc(C)c1OC[C@@H](O)CNC(=O)CO | 32 |
| > 10000 nM | 2350 nM | CCc1cc(-c2noc(-c3ccc(C)c(CNCC(C)C)c3)n2)cc(C)c1OC[C@@H](O)CNC(=O)CO | > 4 |
| 4300 nM | 305 nM | CCCN(C)Cc1cc(-c2nc(-c3cc(C)c(OC[C@@H](O)CNC(=O)CO)c(CC)c3)no2)ccc1C | 14 |
| 380 nM | 4.1 nM | CCCN(C)Cc1cc(C)cc(-c2nc(-c3cc(C)c(OC[C@@H](O)CNC(=O)CO)c(CC)c3)no2)c1 | 93 |
| 8 nM | 1.1 nM | CCc1cc(CN(C)CC(C)C)cc(-c2nc(-c3cc(C)c(OC[C@@H](O)CNC(=O)CO)c(CC)c3)no2)c1 | 7 |
| – | 5.1 nM | CCc1cc(-c2nc(-c3cc(C)c(CCC(=O)NCCO)c(CC)c3)no2)cnc1N(C)C(C)C | – |
| 45 nM | 0.3 nM | CCc1cc(-c2nc(-c3cc(C)c(OC[C@@H](O)CNC(=O)CO)c(CC)c3)no2)sc1CN(C)C | 150 |
| > 10000 nM | 40 nM | CCc1cc(-c2noc(-c3cc(C)nc(CN(C)C)c3)n2)cc(C)c1OC[C@@H](O)CNC(=O)CO | > 250 |
| 1200 nM | 97 nM | CCc1cc(-c2noc(-c3ccc(C)c(CN(C)CC(C)C)c3)n2)cc(C)c1OC[C@@H](O)CNC(=O)CO | 12 |
